Laboratory results as given in ChEMBL document CHEMBL3860041, “Synthesis, biological evaluation and molecular modeling study of some new methoxylated 2-benzylthio-quinazoline-4(3H)-ones as nonclassical antifolates” (Bioorg Med Chem Lett, 2016).
pIC50: −log10 of the molar value.

Columns and labels:
[1] = Growth inhibition of human leukemia cells after 48 hrs by SRB assay; format: functional; conditions: Leukemia cell; for CC50: read-out: LC50 (the source's name)
Method in brief: (§1)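 Follow-up NCI panel testing over a 5-log dose range for each cell line. GI50, TGI and LC50 were monitored, with 5-fluorouracil run as the positive control. Values are grouped by tumour subpanel.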

[2] = Growth inhibition of human K562 cells at 10 uM after 48 hrs by SRB assay relative to control; format: functional; conditions: K562, 48 h, read-out: GI
Method in brief: (§2)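 NCI 60-cell-line panel, nine tumor subpanels; compounds tested at a single dose of 10 μM in the primary screen.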

[3] = Growth inhibition of human CNS cancer cells after 48 hrs by SRB assay; format: functional; conditions: Cancer cell lines
Method in brief: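 Five-log dose range against NCI tumor cell lines, monitoring GI50, TGI and LC50 for each cell line; MG-MID values derived across the panel; 5-fluorouracil positive control.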

[4] = Growth inhibition of human MALME-3M cells at 10 uM after 48 hrs by SRB assay relative to control; format: functional; conditions: read-out: GI; method in brief: as §2
Cancer cell lines [5] = experiment: Potency index, ratio of 5-fluorouracil GI50 to compound GI50 for human prostate cancer cells; format: functional
Method in brief: (§3)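 GI50 for each cell line came from NCI panel testing over a 5-log dose range, with 5-fluorouracil tested alongside as the reference drug. The index relates the 5-fluorouracil GI50 to the compound GI50 within each tumour subpanel.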

[6] = Growth inhibition of human UACC257 cells at 10 uM after 48 hrs by SRB assay relative to control; format: functional; conditions: UACC-257, 48 h, read-out: GI
Method in brief: (§4)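 Primary screen across the full NCI 60 human tumour cell line panel, which covers nine tumour subpanels. A single dose of 10 μM was applied to each line, and growth was recorded for each cell line.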

[7] = Growth inhibition of human HCC2998 cells at 10 uM after 48 hrs by SRB assay relative to control; format: functional; conditions: HCC 2998, 48 h, read-out: GI; method in brief: as §2
[8] = Growth inhibition of human HCT116 cells at 10 uM after 48 hrs by SRB assay relative to control; format: functional; conditions: HCT-116, 48 h, read-out: GI; method in brief: as §2
[9] = Growth inhibition of human A498 cells at 10 uM after 48 hrs by SRB assay relative to control; format: functional; conditions: A498, 48 h, read-out: GI; method in brief: as §2
[10] = Growth inhibition of human SN12C cells at 10 uM after 48 hrs by SRB assay relative to control; format: functional; conditions: read-out: GI; method in brief: as §4
[11] = Growth inhibition of human U251 cells at 10 uM after 48 hrs by SRB assay relative to control; format: functional; conditions: U-251, 48 h, read-out: GI; method in brief: as §4
Cancer cell lines [12] = experiment: Potency index, ratio of 5-fluorouracil GI50 to compound GI50 for human breast cancer cells; format: functional; method in brief: as §3
[13] = Growth inhibition of human BT549 cells at 10 uM after 48 hrs by SRB assay relative to control; format: functional; conditions: BT-549, 48 h, read-out: GI; method in brief: as §2
[14] = Growth inhibition of human ovarian cancer cells after 48 hrs by SRB assay; format: functional; conditions: Cancer cell lines; method in brief: as §1
[15] = Growth inhibition of human NCI-H23 cells at 10 uM after 48 hrs by SRB assay relative to control; format: functional; conditions: NCI-H23, 48 h, read-out: GI; method in brief: as §2
Cancer cell lines [16] = experiment: Potency index, ratio of 5-fluorouracil GI50 to compound GI50 for human non-small cell lung cancer cells; format: functional; method in brief: as §3
Leukemia cell = experiment: Potency index, ratio of 5-fluorouracil GI50 to compound GI50 for human leukemia cells; format: functional; method in brief: as §3
[17] = Growth inhibition of human LOXIMVI cells at 10 uM after 48 hrs by SRB assay relative to control; format: functional; conditions: LOX IMVI, read-out: GI; method in brief: as §2
Melanoma cell = experiment: Potency index, ratio of 5-fluorouracil GI50 to compound GI50 for human melanoma cells; format: functional; method in brief: as §3
[18] = Growth inhibition of human Caki1 cells at 10 uM after 48 hrs by SRB assay relative to control; format: functional; conditions: CAKI-1, 48 h, read-out: GI; method in brief: as §2
[19] = Growth inhibition of human RXF393 cells at 10 uM after 48 hrs by SRB assay relative to control; format: functional; conditions: RXF 393, 48 h, read-out: GI; method in brief: as §2
[20] = Growth inhibition of human PC3 cells at 10 uM after 48 hrs by SRB assay relative to control; format: functional; conditions: PC-3, 48 h, read-out: GI; method in brief: as §2
[21] = Growth inhibition of human SW620 cells at 10 uM after 48 hrs by SRB assay relative to control; format: functional; conditions: SW-620, 48 h, read-out: GI; method in brief: as §4
[22] = Growth inhibition of human ACHN cells at 10 uM after 48 hrs by SRB assay relative to control; format: functional; conditions: read-out: GI; method in brief: as §2
[23] = Growth inhibition of human T47D cells at 10 uM after 48 hrs by SRB assay relative to control; format: functional; conditions: read-out: GI; method in brief: as §4
Dihydrofolate reductase = target: T1, Dihydrofolate reductase (Bos taurus, UniProt P00376); experiment: Inhibition of bovine liver DHFR preincubated for 2 mins followed by addition of FH2 as substrate and NADPH
T1 sequence (P00376 whole entry): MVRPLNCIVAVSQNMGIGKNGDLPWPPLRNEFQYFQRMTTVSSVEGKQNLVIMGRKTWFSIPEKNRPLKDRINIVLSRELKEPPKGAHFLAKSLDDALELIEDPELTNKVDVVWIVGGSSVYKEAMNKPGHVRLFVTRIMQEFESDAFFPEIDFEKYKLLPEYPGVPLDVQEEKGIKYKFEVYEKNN

Cancer cell lines [24] = experiment: Potency index, ratio of 5-fluorouracil GI50 to compound GI50 for human colon cancer cells; format: functional; method in brief: as §3
[25] = Growth inhibition of human UACC62 cells at 10 uM after 48 hrs by SRB assay relative to control; format: functional; conditions: UACC-62, 48 h, read-out: GI; method in brief: as §4
[26] = Growth inhibition of human SK-MEL-28 cells at 10 uM after 48 hrs by SRB assay relative to control; format: functional; conditions: SK-MEL-28, 48 h, read-out: GI; method in brief: as §4
[27] = Growth inhibition of human Hs 578T cells at 10 uM after 48 hrs by SRB assay relative to control; format: functional; conditions: read-out: GI; method in brief: as §2
[28] = Growth inhibition of human NCI-322M cells at 10 uM after 48 hrs by SRB assay relative to control; format: functional; conditions: read-out: GI; method in brief: as §2
[29] = Growth inhibition of human SK-MEL-2 cells at 10 uM after 48 hrs by SRB assay relative to control; format: functional; conditions: SK-MEL-2, 48 h, read-out: GI; method in brief: as §4
[30] = Growth inhibition of human NCI-H460 cells at 10 uM after 48 hrs by SRB assay relative to control; format: functional; conditions: NCI-H460, 48 h, read-out: GI; method in brief: as §2
[31] = Growth inhibition of human NCI/ADR-RES cells at 10 uM after 48 hrs by SRB assay relative to control; format: functional; conditions: read-out: GI; method in brief: as §2
[32] = Growth inhibition of human SF539 cells at 10 uM after 48 hrs by SRB assay relative to control; format: functional; conditions: SF-539, 48 h, read-out: GI; method in brief: as §2

COc1cc(CSc2nc3ccc(C)cc3c(=O)n2-c2ccccc2)cc(OC)c1OC
GI50 [1]: 1.8 µM | TGI [1]: > 100 µM | CC50 [1]: > 100 µM | inhibition of growth at 10 µM [2]: 89.6% | GI50 [3]: 5.4 µM | LC50 (lethal concentration, 50% net cell kill) [3]: > 100 µM | TGI [3]: 60.9 µM | inhibition of growth at 10 µM [4]: 57.6% | RatioGI50 (Cancer cell lines [5]): 10 | inhibition of growth at 10 µM [6]: 49.8% | inhibition of growth at 10 µM [7]: 50.3% | inhibition of growth at 10 µM [8]: 73.4% | inhibition of growth at 10 µM [9]: 84% | inhibition of growth at 10 µM [10]: 63% | inhibition of growth at 10 µM [11]: 61.5% | RatioGI50 (Cancer cell lines [12]): 10 | inhibition of growth at 10 µM [13]: 80.4% | GI50 [14]: 4 µM | LC50 (50% lethal concentration) [14]: > 100 µM | TGI [14]: 84.6 µM | inhibition of growth at 10 µM [15]: 78% | RatioGI50 (Cancer cell lines [16]): 10 | RatioGI50 (Leukemia cell): 10 | inhibition of growth at 10 µM [17]: 64% | RatioGI50 (Melanoma cell): 10 | inhibition of growth at 10 µM [18]: 72.4% | inhibition of growth at 10 µM [19]: 85.8% | inhibition of growth at 10 µM [20]: 51% | inhibition of growth at 10 µM [21]: 70.3% | inhibition of growth at 10 µM [22]: 55.3% | inhibition of growth at 10 µM [23]: 71.8% | pIC50 (Dihydrofolate reductase): 5.15 | RatioGI50 (Cancer cell lines [24]): 10 | inhibition of growth at 10 µM [25]: 79.2% | inhibition of growth at 10 µM [26]: 47.9% | inhibition of growth at 10 µM [27]: 71.8% | inhibition of growth at 10 µM [28]: 52.6% | inhibition of growth at 10 µM [29]: 85.3% | inhibition of growth at 10 µM [30]: 79.8% | inhibition of growth at 10 µM [31]: 82.2% | inhibition of growth at 10 µM [32]: 96.5%

COc1cc(CSc2nc3ccc(C)cc3c(=O)n2Cc2ccccc2)cc(OC)c1OC
GI50 [1]: 2.4 µM | TGI [1]: 85.2 µM | CC50 [1]: > 100 µM | inhibition of growth at 10 µM [2]: 86.2% | GI50 [3]: 3.5 µM | LC50 (lethal concentration, 50% net cell kill) [3]: 81.9 µM | TGI [3]: 46.7 µM | inhibition of growth at 10 µM [4]: 70% | RatioGI50 (Cancer cell lines [5]): 10 | inhibition of growth at 10 µM [6]: 52.6% | inhibition of growth at 10 µM [7]: 57% | inhibition of growth at 10 µM [8]: 74.9% | inhibition of growth at 10 µM [9]: 93% | inhibition of growth at 10 µM [10]: 60% | inhibition of growth at 10 µM [11]: 67% | RatioGI50 (Cancer cell lines [12]): 10 | inhibition of growth at 10 µM [13]: 65.2% | GI50 [14]: 3.3 µM | LC50 (50% lethal concentration) [14]: 92.7 µM | TGI [14]: 57.6 µM | inhibition of growth at 10 µM [15]: 78.7% | RatioGI50 (Cancer cell lines [16]): 10 | RatioGI50 (Leukemia cell): 10 | inhibition of growth at 10 µM [17]: 60.2% | RatioGI50 (Melanoma cell): 10 | inhibition of growth at 10 µM [18]: 71.3% | inhibition of growth at 10 µM [20]: 54.1% | inhibition of growth at 10 µM [21]: 74.2% | inhibition of growth at 10 µM [22]: 53.3% | inhibition of growth at 10 µM [23]: 65.9% | pIC50 (Dihydrofolate reductase): 6.00 | RatioGI50 (Cancer cell lines [24]): 10 | inhibition of growth at 10 µM [25]: 78.6% | inhibition of growth at 10 µM [26]: 48% | inhibition of growth at 10 µM [27]: 79.3% | inhibition of growth at 10 µM [28]: 53.8% | inhibition of growth at 10 µM [29]: 99.1% | inhibition of growth at 10 µM [30]: 82.3% | inhibition of growth at 10 µM [31]: 87.3%
